Compound activity deposited in PubChem BioAssay by The Scripps Research Institute Molecular Screening Center.
M4 PAM – positive allosteric modulators of human muscarinic M4 receptor; P08173; CHO-K1 hM4/Gqi5, Fluo-8 calcium fluorescence, ACh EC20; 0% = ACh EC20, 100% = maximal ACh; activation, % at 3 µM; 0.4% of 360,000 active; AID 624126;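 active = activation above its plate's cutoff, the mean activation of sample wells plus 3 SD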
Target sequence (P08173 whole entry, looked up): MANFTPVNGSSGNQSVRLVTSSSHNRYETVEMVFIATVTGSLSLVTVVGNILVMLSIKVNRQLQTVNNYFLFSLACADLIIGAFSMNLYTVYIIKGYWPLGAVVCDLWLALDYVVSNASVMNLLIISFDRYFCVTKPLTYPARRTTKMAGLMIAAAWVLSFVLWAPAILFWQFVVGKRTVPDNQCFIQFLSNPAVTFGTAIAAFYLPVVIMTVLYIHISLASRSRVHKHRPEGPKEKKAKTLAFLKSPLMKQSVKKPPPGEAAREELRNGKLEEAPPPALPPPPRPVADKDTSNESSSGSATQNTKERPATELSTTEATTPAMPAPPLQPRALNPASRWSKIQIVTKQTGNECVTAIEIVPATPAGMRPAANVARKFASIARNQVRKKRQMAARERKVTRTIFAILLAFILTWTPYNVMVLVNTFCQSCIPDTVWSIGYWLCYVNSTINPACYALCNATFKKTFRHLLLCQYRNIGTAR
M5 antag – antagonists of human muscarinic M5 receptor (CHRM5). inhibition, % at 3 µM. CHO-hM5 cells, Fluo-8 calcium fluorescence, ACh EC80. 0.59% of 360,000 active. P08912;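 active = inhibition above a per-plate cutoff, the mean of that plate's test compounds plus 3 SD, cut at about 27% in these data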
CHRM4 antagonist – blocks acetylcholine activation of human M4 receptor. P08173. CHO-hM4 cells, ACh EC80, Fluo-8 calcium fluorescence. inhibition, % at 3 µM. 0.73% of 360,000 active;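 active = inhibition above its plate's cutoff, the mean inhibition of sample wells plus 3 SD, cut at about 27% in these data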
M5 ag – CHRM5 agonism in calcium assay; P08912; CHO-K1 hM5 cells, Fluo-8 calcium fluorescence; 0% DMSO wells, 100% maximal acetylcholine response; activation, % at 3 µM; 0.19% of 360,000 active;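 active = activation above the run's mean over test compounds plus 3 SD, cut at about 23% in these data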;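 note: signal is peak over basal fluorescence ratio across the kinetic read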
CHRM5 PAM – CHRM5 positive allosteric modulation. CHO-K1 hM5, Fluo-8 calcium, ACh EC20 PAM; 0% = ACh EC20, 100% = ACh EC100. activation, % at 3 µM. 0.3% of 360,000 active;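 active = activation above the run cutoff, the mean activation of all test compounds plus 3 SD, cut at about 18% in these data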
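Measured by: Fluo-8 calcium fluorescence; material: human M5 receptor in CHO-K1 cells; schedule: Post-acetylcholine fluorescence recording 140 s; benchmarks: low control EC20 acetylcholine (0%), high control EC100 acetylcholine (100%); read-out: Max/basal fluorescence ratio as % of EC20–EC100 ACh window; compound: single dose, 3 µM nominal final test concentration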
M4 ag – CHRM4 agonism in calcium assay. P08173. CHO-K1 hM4/Gqi5, Fluo-8 calcium fluorescence; vehicle 0%, full acetylcholine response 100%. activation, % at 3 µM. 0.14% of 360,000 active;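 active = activation above the run mean over all test wells plus 3 SD, cut at about 32% in these data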;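 note: peak over basal fluorescence ratio per well then scaled between controls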
Large screens that a line does not name were inactive. A selection: hits, their analogues and other compounds. The true share with any hit is near 1.8%.

CC1CC(C)CN(C(=O)COC(=O)c2ccc3c(c2)OCCO3)C1 (centres undefined)	none
CN1C(=O)c2ccc(N3CCCC3)cc2C1=O	none
O=C1C=CC2C3C(=O)N(c4ccccc4)C(=O)C3C1N2Cc1ccccc1 (centres undefined)	CHRM4 antagonist 30.8
Cc1cc(N2CCCC2)ccc1/C=C1\NC(=S)N(C)C1=O	M5 ag 42
Cc1ccc(Oc2ccc(OCC(=O)Nc3ccncc3)cc2)cc1	M5 antag 34.2
Cc1ccc(C2N(c3ccccc3)C(=S)N3CCCN23)cc1 (centres undefined)	CHRM4 antagonist 48
CN1CCc2cc3c(c4c2[C@H]1[C@H](O)c1ccccc1-4)OCO3	none
COc1ccc(CCN2C(=O)CSC2=Nc2ccc(C(C)C)cc2)cc1OC	M5 antag 35.3, CHRM4 antagonist 37.0
O=C(OCC(=O)N1CCc2ccccc2C1)c1ccc(O)cc1	none
CCOc1ccc(CC(=O)Nc2c3c(nn2C(C)(C)C)CS(=O)(=O)C3)cc1	none
OC(CCN1CCCCC1)c1ccc(-c2ccccc2)cc1 (centres undefined)	none
Cc1sc2c(c1C)CN(CCN1CCOCC1)CN2C(=O)c1ccccc1	none
CC1(C)CC(NCCN2CCN(C3=CC(=C(C#N)C#N)CC(C)(C)C3)CC2)=CC(=C(C#N)C#N)C1	none
O=C(N/N=C/c1ccco1)c1cc([N+](=O)[O-])cc([N+](=O)[O-])c1	none
COc1ccc(C(N)c2csc(Nc3cc(Oc4ccccc4)ncn3)n2)cc1 (centres undefined)	M5 antag 29.5, CHRM4 antagonist 41.4
CCOC(=O)C1=C[C@@H](c2ccccc2)N(S(=O)(=O)c2ccc(C)cc2)[C@H]1c1cccc(Cl)c1	none
CCc1ccc2c(c1)cc(CN(C(=S)Nc1ccccc1)C1CC1)c1nnnn12	M4 PAM 32
O=C(C[n+]1cc(-c2ccc(Cl)c(Cl)c2)n2c1CCC2)N1c2ccccc2Sc2ccccc21	M5 antag 100, CHRM4 antagonist 98
Cc1ccc(S(=O)(=O)Oc2ccc(C)cc2/C=N/N=C2\NC(=O)C(C)S2)cc1 (centres undefined)	CHRM5 PAM 18.2
COc1cc(/C=C/C(=O)OC(C)C(=O)Nc2c(C)n(C)n(-c3ccccc3)c2=O)ccc1O (centres undefined)	none
CC(=O)c1c(C)n(CC(=O)NCc2ccc3c(c2)OCO3)c2ccccc12	M5 antag 29
CN1CCN(CC(O)(c2ccc(Cl)cc2)c2ccc(Cl)cc2)CC1	M5 antag 36
CCCc1cc(C(=O)Nc2cccc(-c3nn[nH]n3)c2)sc1C	none
CCCC[C@@H]1CNC(=O)C(=O)N1CCc1cccc(F)c1	none
CCC(=O)c1cn(/C(=C\C(=O)OC(C)(C)C)CCC(OC)OC)cc1CC	none
COc1ccc(C(=O)/C=C2/C(=O)Nc3ccccc32)cc1	none
CC1CCC(C(C)C)C(OC(=O)C[n+]2cc(-c3ccc(Cl)cc3)n3c2CCC3)C1 (centres undefined)	M5 antag 53, CHRM4 antagonist 29
CC(C)(C)c1ccc(CC(=O)N2CCC2(C)C(=O)NS(=O)(=O)c2ccccc2Cl)cc1 (centres undefined)	none
CN1CCN(C(=O)c2ccc3c(Cl)c4c(nc3c2)CCCC4)CC1	M4 PAM 15.3
COc1ccc(C2CC(=O)C(C=NCCO)=C(O)C2)cc1OC (centres undefined)	none
COC(=O)c1ccc2c(=O)[nH]c(COC(=O)c3c(-c4ccccc4Cl)noc3C)nc2c1	none
O=C(NC(Nc1nc2ccc([N+](=O)[O-])cc2s1)(C(F)(F)F)C(F)(F)F)c1cccnc1	none
CC(=O)Nc1ccc(/C(C)=N/Nc2nc(N3CCOCC3)nc(N3CCOCC3)n2)cc1	none
NC(=O)c1ccsc1NC(=O)COC(=O)/C=C/c1ccc([N+](=O)[O-])cc1	none
O=C(c1ccccc1)c1cc(Cl)ccc1N1C(=O)C=CC1=O	CHRM4 antagonist 35
c1ccc2c(c1)CCc1ccccc1C2=C1CCNCC1	M5 antag 99, CHRM4 antagonist 99
COc1cc(/C=N/N2CCCCC2)cc(OC)c1O	none
O=C(CN1C(=O)C(=O)c2ccccc21)NCCc1ccccc1	none
N#Cc1c(Cl)nsc1NN	M5 antag 30.9
CC1CNC(=S)N(c2ccccc2)C1=O (centres undefined)	none
Cc1cc(C)cc(NC(=O)NCc2c(-c3ccccc3)noc2C)c1	none
O=C(Cc1n[nH]c(=O)c2ccccc12)OCC(=O)c1ccc2c(c1)OCCO2	none
COCCNS(=O)(=O)c1ccc(-c2ccc(Cl)cc2)cc1	CHRM5 PAM 21
Nc1cccc(-c2csc(-n3ncc(C(=O)O)c3C(F)(F)F)n2)c1	M4 PAM 17
COc1ccc(NS(=O)(=O)c2ccc(C(=O)N3CCCCCC3)cc2)cc1	M5 ag 24
COc1ccc(NC2=CC(=O)CC(c3ccc(C)cc3)C2)c(OC)c1 (centres undefined)	M4 PAM 23
COc1ccc(/C=C/C(=O)OCC(=O)Nc2cc(C(N)=O)cc(C(N)=O)c2)cc1	CHRM5 PAM 18
CC1=CC(=O)C(C(C)C)=C/C1=N/OS(=O)(=O)c1ccccc1	M5 antag 50.6, CHRM4 antagonist 78.9
CC(C)(C)OC(=O)CNC(=O)c1[nH]cnc1C(=O)NCCCCCN	none
CCOC(=O)C1C(=O)NC(C(=O)OCC)(C(=O)OCC)C1C(C)CC (centres undefined)	none
COc1ccc(N(CC(=O)N/N=C/c2cc(Br)c(C)o2)S(=O)(=O)c2ccc(NC(C)=O)cc2)cc1	none
COc1ccc2sc(-c3ccc(S(C)(=O)=O)cc3)c(C(=O)NCCc3c[nH]c4ccccc34)c2c1	CHRM4 antagonist 34
c1ccc(-c2cn(-c3ccccc3)c3[n+]2CCS3)cc1	none
CC(C)(C)N(Cc1ccccc1)C(=O)c1ccc2c(c1)OCCO2	CHRM4 antagonist 29.1
COc1ccc(NC(=O)/C(=C\c2ccc(OS(=O)(=O)c3ccc(C)cc3)cc2)NC(=O)c2ccccc2)cc1	none
C=C1C(=O)c2sccc2C(c2ccc(OC)c(OC)c2)C1COC(C)=O (centres undefined)	CHRM4 antagonist 30
CN(C)c1ccc(/C=C2\SC(=S)N(Nc3ncc(C(F)(F)F)cc3Cl)C2=O)cc1	M5 antag 31, CHRM4 antagonist 35
COc1ccccc1C(=O)NC(=O)CSc1ccc(C)c(C)c1	none
Cc1n[nH]c(=O)nc1NC(C)c1ccccc1 (centres undefined)	CHRM4 antagonist 27.5
NS(=O)(=O)c1ccc(NC(=O)C2Cc3ccccc3C(=O)O2)cc1 (centres undefined)	M4 PAM 26
